Measured values reported in ChEMBL document CHEMBL3616436, “Synthesis, cytotoxicity and antimicrobial activity of thiourea derivatives incorporating 3-(trifluoromethyl)phenyl moiety” (Eur J Med Chem, 2015).
Values after ≈ are worked out from the molar mass of the structure shown. Active and inactive are the calls of the source. No cut-off for these calls is given here.

Tests used:
Staphylococcus aureus [1] = assay: Antimicrobial activity against hospital methicillin-resistant Staphylococcus aureus 573/11 after 18 hrs by twofold serial microdilution method; assay type: functional; conditions: 573/11, 18 h
Method in brief: (§1)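 Twofold serial microdilution in Mueller-Hinton broth. Compound stock was made in DMSO and diluted in sterile water. Tested range was 0.125–512 µg/mL. Final inoculum was 10^5 CFU/mL. Plates were incubated 18 h at 35 °C. MIC is the lowest concentration preventing visible growth.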

Staphylococcus aureus [2] = assay: Antimicrobial activity against hospital methicillin-resistant Staphylococcus aureus 522/11 after 18 hrs by twofold serial microdilution method; assay type: functional; conditions: 522/11, 18 h; method in brief: as §1
Bacillus subtilis = assay: Antimicrobial activity against Bacillus subtilis ATCC 6633 at 400 ug after 18 hrs by disc-diffusion method; assay type: functional; conditions: ATCC 6633, 18 h, read-out: IZ
Method in brief: (§2)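 Disc diffusion on Mueller-Hinton II agar per CLSI; 9 mm paper discs loaded with 400 µg compound from DMSO solution, dried, placed on agar; growth inhibition zone diameter read after 18 h at 35°C.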

Vaccinia virus = assay: Antiviral activity against Human Vaccinia virus ATCC VR-1549 infected in African green monkey Vero 76 cells assessed as reduction of virus-plaque formation after 3 days by crystal violet staining; assay type: functional, organism-based; conditions: Orthopoxvirus vaccinia, ATCC VR-1549, Vero, 72 h
Proteus vulgaris = assay: Antimicrobial activity against Proteus vulgaris NCTC 4635 at 400 ug after 18 hrs by disc-diffusion method; assay type: functional; method in brief: as §2
[3] = Cytotoxicity against bovine MDBK cells assessed as cell viability after 48 to 96 hrs by MTT assay; assay type: cell-based, Bos taurus; conditions: cattle
[4] = test system: Staphylococcus epidermidis; assay: Antimicrobial activity against hospital methicillin-resistant Staphylococcus epidermidis 31/04 after 18 hrs by twofold serial microdilution method; assay type: functional; conditions: 31/04, 18 h; method in brief: as §1
Staphylococcus aureus [5] = assay: Antimicrobial activity against hospital methicillin-resistant Staphylococcus aureus 81/05 after 18 hrs by twofold serial microdilution method; assay type: functional; conditions: 81/05, 18 h; method in brief: as §1
Staphylococcus aureus [6] = assay: Antimicrobial activity against hospital methicillin-resistant Staphylococcus aureus 57/05 after 18 hrs by twofold serial microdilution method; assay type: functional; conditions: 57/05, 18 h; method in brief: as §1
[7] = test system: Mycobacterium tuberculosis; assay: Antimycobacterial activity against Mycobacterium tuberculosis H37Rv ATCC 25618; assay type: functional
Method in brief: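 Classical test-tube successive-dilution method in Youmans' modification of Proskauer and Beck liquid medium with 10% bovine serum. Inoculum came from 14-day cultures. DMSO stock was 10 mg/mL, diluted geometrically in medium. Tubes were incubated at 37 °C. Concentrations tested were 3.1, 6.2, 12.5, 25, 50 and 100 µg/ml. MIC is the minimum concentration inhibiting growth relative to compound-free tubes.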

[8] = test system: Staphylococcus epidermidis; assay: Antimicrobial activity against Staphylococcus epidermidis ATCC 12228 at 400 ug after 18 hrs by disc-diffusion method; assay type: functional; conditions: ATCC 12228, 18 h, read-out: IZ; method in brief: as §2
[9] = test system: Staphylococcus epidermidis; assay: Antimicrobial activity against hospital methicillin-resistant Staphylococcus epidermidis 16/04 after 18 hrs by twofold serial microdilution method; assay type: functional; conditions: 16/04, 18 h; method in brief: as §1
Yellow fever virus = assay: Antiviral activity against Yellow fever virus 17D infected in BHK cells assessed as protection against virus-induced cytopathogenicity after 3 to 4 days by MTT assay; assay type: functional, cell-based
Staphylococcus aureus [10] = assay: Antimicrobial activity against Staphylococcus aureus ATCC 25923 at 400 ug after 18 hrs by disc-diffusion method; assay type: functional; conditions: ATCC 25923, 18 h, read-out: IZ; method in brief: as §2
Staphylococcus aureus [11] = assay: Antimicrobial activity against Staphylococcus aureus NCTC 4163 at 400 ug after 18 hrs by disc-diffusion method; assay type: functional; conditions: NCTC 4163, 18 h, read-out: IZ; method in brief: as §2
Micrococcus luteus = assay: Antimicrobial activity against Micrococcus luteus ATCC 9341 at 400 ug after 18 hrs by disc-diffusion method; assay type: functional; conditions: ATCC 9341, 18 h, read-out: IZ; method in brief: as §2
[12] = Cytotoxicity against BHK cells assessed as cell viability after 48 to 96 hrs by MTT assay; assay type: cell-based, Mesocricetus auratus; conditions: hamster
[13] = Cytotoxicity against African green monkey Vero 76 cells assessed as cell viability after 48 to 96 hrs by crystal violet staining; assay type: cell-based; conditions: chlorocebus sabaeus
Staphylococcus aureus [14] = assay: Antimicrobial activity against Staphylococcus aureus ATCC 25923 after 18 hrs by twofold serial microdilution method; assay type: functional; conditions: ATCC 25923, 18 h
[15] = test system: Vesicular stomatitis virus; assay: Antiviral activity against Vesicular stomatitis virus ATCC VR 1540 infected in African green monkey Vero 76 cells assessed as reduction of virus-plaque formation after 2 days by crystal violet staining; assay type: functional, organism-based; conditions: ATCC VR 1540, Vero, 48 h
Enterococcus hirae = assay: Antimicrobial activity against Enterococcus hirae ATCC 10541 at 400 ug after 18 hrs by disc-diffusion method; assay type: functional; conditions: for zone of inhibition at 400 µg/disc: ATCC 10541, 18 h, read-out: IZ; method in brief: as §2
[16] = test system: Staphylococcus epidermidis; assay: Ratio of ciprofloxacin MIC to compound MIC for hospital methicillin-resistant Staphylococcus epidermidis 62/04 after 18 hrs by twofold serial microdilution method; assay type: functional
Method in brief: (§3)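 Ratio of MICs for ciprofloxacin and test agent, each from twofold serial broth microdilution in Mueller-Hinton broth following CLSI guidelines. DMSO stock was diluted in sterile water to 0.125–512 µg/mL, with a final inoculum of 10^5 CFU/mL.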

Staphylococcus aureus [17] = assay: Antimicrobial activity against Staphylococcus aureus ATCC 29213 at 400 ug after 18 hrs by disc-diffusion method; assay type: functional; conditions: ATCC 29213, 18 h, read-out: IZ; method in brief: as §2
Coxsackievirus B5 = assay: Antiviral activity against Human coxsackievirus B5 ATCC VR-29 infected in African green monkey Vero 76 cells assessed as reduction of virus-plaque formation after 3 days by crystal violet staining; assay type: functional, organism-based; conditions: Enterovirus B, ATCC VR-29, Vero, 72 h
Method in brief: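 Plaque reduction: Vero-76 at 2x10^5 cells/well grown to confluent monolayers, infected 2 h at 50–100 PFU/well; after removing unadsorbed virus, overlay of D-MEM, 1% inactivated FBS, 0.75% methylcellulose with or without serial compound dilutions; 3 days at 37°C, fixed and stained with crystal violet in 50% ethanol, plaques counted; EC50 by linear regression.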

[18] = test system: Staphylococcus epidermidis; assay: Ratio of ciprofloxacin MIC to compound MIC for hospital methicillin-resistant Staphylococcus epidermidis 31/04 after 18 hrs by twofold serial microdilution method; assay type: functional; method in brief: as §3
[19] = test system: Staphylococcus epidermidis; assay: Ratio of ciprofloxacin MIC to compound MIC for hospital methicillin-resistant Staphylococcus epidermidis 63/04 after 18 hrs by twofold serial microdilution method; assay type: functional; method in brief: as §3
[20] = test system: Staphylococcus epidermidis; assay: Ratio of ciprofloxacin MIC to compound MIC for hospital methicillin-resistant Staphylococcus epidermidis 76/04 after 18 hrs by twofold serial microdilution method; assay type: functional; method in brief: as §3
[21] = test system: Human immunodeficiency virus 1; assay: Antiviral activity against HIV1 3B infected in human MT4 cells assessed as protection against virus-induced cytopathogenicity by MTT assay; assay type: functional, organism-based; conditions: Human immunodeficiency virus 1, 3B
[22] = test system: Staphylococcus epidermidis; assay: Antimicrobial activity against hospital methicillin-resistant Staphylococcus epidermidis 63/04 after 18 hrs by twofold serial microdilution method; assay type: functional; conditions: 63/04, 18 h; method in brief: as §1
[23] = test system: Staphylococcus epidermidis; assay: Antimicrobial activity against Staphylococcus epidermidis ATCC 35984 at 400 ug after 18 hrs by disc-diffusion method; assay type: functional; conditions: ATCC 35984, 18 h, read-out: IZ; method in brief: as §2
Bacillus cereus = assay: Antimicrobial activity against Bacillus cereus ATCC 11778 at 400 ug after 18 hrs by disc-diffusion method; assay type: functional; conditions: ATCC 11778, 18 h, read-out: IZ; method in brief: as §2

## Fc1cccc(NC(=S)Nc2cccc(C(F)(F)F)c2)c1
Staphylococcus aureus [1]
  MIC: 8 µg/mL (≈ 25.5 µM)
Staphylococcus aureus [2]
  MIC: 8 µg/mL (≈ 25.5 µM)
Bacillus subtilis
  zone of inhibition at 400 µg/disc: 20 mm
Vaccinia virus
  EC50: > 20 µM
Proteus vulgaris
  inhibition zone (IZ): inactive
[3]
  CC50: 10 µM
[4]
  MIC: 8 µg/mL (≈ 25.5 µM)
Staphylococcus aureus [5]
  MIC: 8 µg/mL (≈ 25.5 µM)
Staphylococcus aureus [6]
  MIC: 4 µg/mL (≈ 12.7 µM)
[7]
  MIC: 25 µg/mL (≈ 79.5 µM)
[8]
  zone of inhibition at 400 µg/disc: 19 mm
[9]
  MIC: 8 µg/mL (≈ 25.5 µM)
Yellow fever virus
  EC50: > 9.4 µM
Staphylococcus aureus [10]
  zone of inhibition at 400 µg/disc: 22 mm
Staphylococcus aureus [11]
  zone of inhibition at 400 µg/disc: 20 mm
Micrococcus luteus
  zone of inhibition at 400 µg/disc: 23 mm
[12]
  CC50: 9.4 µM
[13]
  CC50: 20 µM
Staphylococcus aureus [14]
  MIC: 4 µg/mL (≈ 12.7 µM)
[15]
  EC50: > 20 µM
Enterococcus hirae
  zone of inhibition at 400 µg/disc: 25 mm
[16]
  Ratio: 128
Staphylococcus aureus [17]
  zone of inhibition at 400 µg/disc: 21 mm
Coxsackievirus B5
  EC50: > 20 µM
[18]
  Ratio: 128
[19]
  Ratio: 128
[20]
  Ratio: 128
[21]
  EC50: > 20 µM
[22]
  MIC: 16 µg/mL (≈ 50.9 µM)
[23]
  zone of inhibition at 400 µg/disc: 19 mm
Bacillus cereus
  zone of inhibition at 400 µg/disc: 18 mm

## FC(F)(F)c1cccc(NC(S)=NCc2ccccc2)c1
Staphylococcus aureus [1]
  MIC: 16 µg/mL (≈ 51.6 µM)
Staphylococcus aureus [2]
  MIC: 16 µg/mL (≈ 51.6 µM)
Bacillus subtilis
  zone of inhibition at 400 µg/disc: 16 mm
Vaccinia virus
  EC50: > 35 µM
Proteus vulgaris
  inhibition zone (IZ): inactive
[3]
  CC50: 40 µM
[4]
  MIC: 16 µg/mL (≈ 51.6 µM)
Staphylococcus aureus [5]
  MIC: 8 µg/mL (≈ 25.8 µM)
Staphylococcus aureus [6]
  MIC: 8 µg/mL (≈ 25.8 µM)
[7]
  MIC: 25 µg/mL (≈ 80.6 µM)
[8]
  zone of inhibition at 400 µg/disc: 17 mm
[9]
  MIC: 16 µg/mL (≈ 51.6 µM)
Yellow fever virus
  EC50: > 45 µM
Staphylococcus aureus [10]
  zone of inhibition at 400 µg/disc: 19 mm
Staphylococcus aureus [11]
  zone of inhibition at 400 µg/disc: 18 mm
Micrococcus luteus
  zone of inhibition at 400 µg/disc: 19 mm
[12]
  CC50: 45 µM
[13]
  CC50: 35 µM
Staphylococcus aureus [14]
  MIC: 16 µg/mL (≈ 51.6 µM)
[15]
  EC50: > 35 µM
Enterococcus hirae
  inhibition zone (IZ): inactive
[16]
  Ratio: 128
Staphylococcus aureus [17]
  zone of inhibition at 400 µg/disc: 16 mm
Coxsackievirus B5
  EC50: > 35 µM
[18]
  Ratio: 128
[19]
  Ratio: 128
[20]
  Ratio: 128
[21]
  EC50: > 45 µM
[22]
  MIC: 16 µg/mL (≈ 51.6 µM)
[23]
  zone of inhibition at 400 µg/disc: 13 mm
Bacillus cereus
  zone of inhibition at 400 µg/disc: 15 mm

## FC(F)(F)c1cccc(NC(S)=Nc2ccc(Cl)c(Cl)c2)c1
Staphylococcus aureus [1]
  MIC: 1 µg/mL (≈ 2.74 µM)
Staphylococcus aureus [2]
  MIC: 1 µg/mL (≈ 2.74 µM)
Bacillus subtilis
  zone of inhibition at 400 µg/disc: 11 mm
Vaccinia virus
  EC50: > 16 µM
Proteus vulgaris
  inhibition zone (IZ): inactive
[4]
  MIC: 1 µg/mL (≈ 2.74 µM)
Staphylococcus aureus [5]
  MIC: 1 µg/mL (≈ 2.74 µM)
Staphylococcus aureus [6]
  MIC: 2 µg/mL (≈ 5.48 µM)
[7]
  MIC: 50 µg/mL (≈ 137 µM)
[8]
  zone of inhibition at 400 µg/disc: 13 mm
[9]
  MIC: 2 µg/mL (≈ 5.48 µM)
Yellow fever virus
  EC50: > 9.5 µM
Staphylococcus aureus [10]
  zone of inhibition at 400 µg/disc: 14 mm
Staphylococcus aureus [11]
  zone of inhibition at 400 µg/disc: 15 mm
Micrococcus luteus
  zone of inhibition at 400 µg/disc: 15 mm
Staphylococcus aureus [14]
  MIC: 0.5 µg/mL (≈ 1.37 µM)
[15]
  EC50: > 16 µM
Enterococcus hirae
  zone of inhibition at 400 µg/disc: 15 mm
[16]
  Ratio: 128
Staphylococcus aureus [17]
  zone of inhibition at 400 µg/disc: 15 mm
Coxsackievirus B5
  EC50: > 16 µM
[18]
  Ratio: 128
[19]
  Ratio: 128
[20]
  Ratio: 128
[21]
  EC50: > 9 µM
[22]
  MIC: 2 µg/mL (≈ 5.48 µM)
[23]
  zone of inhibition at 400 µg/disc: 13 mm
Bacillus cereus
  zone of inhibition at 400 µg/disc: 13 mm
